How the values were obtained:
[1] = biological target: Melanocortin receptor 3 (Mus musculus) (UniProt P33033); experiment: Partial agonist activity at mouse MC3 receptor expressed in HEK293 cells at 10^-4 M to 10^-12 M after 6 hrs by cAMP-based beta-galactosidase reporter gene assay; assay type: functional, cell-based
Method in brief: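 In the mMC3R HEK-293 CRE/β-galactosidase reporter assay, cells were exposed 6 h to peptide at 10^-4 to 10^-12 M in IBMX/BSA medium. Maximal efficacy is expressed relative to NDP-MSH run on the same plate.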

Melanocortin receptor 3 [2] = biological target: T1, Melanocortin receptor 3 (Mus musculus, UniProt P33033); experiment: Antagonist activity at mouse MC3 receptor expressed in HEK293 cells after 6 hrs by cAMP-based beta-galactosidase reporter gene assay; assay type: functional, cell-based; details: read-out: pA2 (converted)
T1 sequence (P33033 whole entry): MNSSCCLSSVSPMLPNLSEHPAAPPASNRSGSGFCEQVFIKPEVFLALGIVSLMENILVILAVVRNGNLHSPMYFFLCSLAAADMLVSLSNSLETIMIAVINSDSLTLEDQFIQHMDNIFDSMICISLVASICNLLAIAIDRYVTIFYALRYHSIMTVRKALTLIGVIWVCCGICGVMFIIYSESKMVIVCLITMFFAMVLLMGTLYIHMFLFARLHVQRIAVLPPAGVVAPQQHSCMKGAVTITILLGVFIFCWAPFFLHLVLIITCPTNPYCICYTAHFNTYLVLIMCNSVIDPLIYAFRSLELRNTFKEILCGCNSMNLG

Melanocortin receptor 5 = Melanocortin receptor 5 (Mus musculus, UniProt P41149); experiment: Agonist activity at mouse MC5 receptor expressed in HEK293 cells after 6 hrs by cAMP-based beta-galactosidase reporter gene assay; assay type: functional, cell-based
Chain of Melanocortin receptor 5 (P41149 whole entry): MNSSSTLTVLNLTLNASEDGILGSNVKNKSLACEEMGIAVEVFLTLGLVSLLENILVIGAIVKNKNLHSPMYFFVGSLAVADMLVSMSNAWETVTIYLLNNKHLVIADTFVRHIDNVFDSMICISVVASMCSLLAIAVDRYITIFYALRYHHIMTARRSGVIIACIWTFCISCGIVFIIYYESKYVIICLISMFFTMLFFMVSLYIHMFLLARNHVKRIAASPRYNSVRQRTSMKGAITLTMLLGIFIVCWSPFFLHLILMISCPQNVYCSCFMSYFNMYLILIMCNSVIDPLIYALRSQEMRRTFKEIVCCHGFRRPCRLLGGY
Method in brief: (§1)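 HEK-293 cells stably expressing the mouse receptor, kept in DMEM with 10% fetal calf serum, transfected with CRE/β-galactosidase reporter. Efficacy is relative to NDP-MSH on the same plate. EC50 is the mean of duplicate wells from three or more independent experiments, fitted by nonlinear least squares.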

Melanocortin receptor 4 = Melanocortin receptor 4 (Mus musculus, UniProt P56450); experiment: Agonist activity at mouse MC4 receptor expressed in HEK293 cells after 6 hrs by cAMP-based beta-galactosidase reporter gene assay; assay type: functional, cell-based; method in brief: as §1
Chain of Melanocortin receptor 4 (P56450 whole entry): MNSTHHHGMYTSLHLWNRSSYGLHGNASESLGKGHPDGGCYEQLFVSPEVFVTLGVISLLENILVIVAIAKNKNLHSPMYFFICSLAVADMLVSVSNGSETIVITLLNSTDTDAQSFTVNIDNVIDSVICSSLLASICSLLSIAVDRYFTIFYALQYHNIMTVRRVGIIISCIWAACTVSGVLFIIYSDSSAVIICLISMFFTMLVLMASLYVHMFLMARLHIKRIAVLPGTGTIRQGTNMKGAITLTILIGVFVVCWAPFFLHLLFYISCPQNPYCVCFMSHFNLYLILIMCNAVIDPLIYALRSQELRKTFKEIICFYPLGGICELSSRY

Melanocortin receptor 3 [3] = biological target: T1, Melanocortin receptor 3; experiment: Agonist activity at mouse MC3 receptor expressed in HEK293 cells after 6 hrs by cAMP-based beta-galactosidase reporter gene assay; assay type: functional, cell-based; method in brief: as §1
[4] = biological target: Melanocyte-stimulating hormone receptor (Mus musculus, UniProt Q01727); experiment: Agonist activity at mouse MC1 receptor expressed in HEK293 cells after 6 hrs by cAMP-based beta-galactosidase reporter gene assay; assay type: functional, cell-based; method in brief: as §1
Chain of Melanocyte-stimulating hormone receptor (Q01727 whole entry): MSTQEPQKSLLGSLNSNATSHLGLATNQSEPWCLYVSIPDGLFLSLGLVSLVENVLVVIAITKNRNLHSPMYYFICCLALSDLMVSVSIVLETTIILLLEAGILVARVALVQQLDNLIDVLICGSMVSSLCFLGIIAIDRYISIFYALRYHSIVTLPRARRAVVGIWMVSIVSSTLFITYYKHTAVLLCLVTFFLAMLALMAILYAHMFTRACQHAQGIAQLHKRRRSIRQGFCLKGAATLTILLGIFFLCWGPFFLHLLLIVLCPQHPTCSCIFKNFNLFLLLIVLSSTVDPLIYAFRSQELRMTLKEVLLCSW

Mus musculus = species: Mus musculus; experiment: Selectivity for mouse MC3 receptor over mouse MC4 receptor

Chain of Melanocortin receptor 3 (Mus musculus) (P33033 whole entry): as the sequence (P33033 whole entry) above

Row | Compound | Emax [1] [%] | Kb (Melanocortin receptor 3 [2]) [nM] | EC50 (Melanocortin receptor 5) [nM] | EC50 (Melanocortin receptor 4) [nM] | EC50 (Melanocortin receptor 3 [3]) [nM] | EC50 [4] [nM] | Selectivity ratio (Mus musculus)
1 | C[C@@H]1NC(=O)[C@H](CC(N)=O)NC(=O)[C@H](Cc2c[nH]c3ccccc23)N2C[C@H](CCCNC(=N)N)NC(=O)[C@@H](CSCC2=O)NC(=O)[C@@H](Cc2ccc3ccccc3c2)NC(=O)[C@H](Cc2cnc[nH]2)NC(=O)[C@@H](NC(=O)[C@@H](N)Cc2ccc(O)cc2)CSSC[C@@H](C(=O)N[C@@H](Cc2ccc(O)cc2)C(N)=O)NC(=O)[C@H](Cc2ccccc2)NC1=O | 20 | – | – | – | – | – | –
2 | C[C@@H]1NC(=O)[C@H](CC(N)=O)NC(=O)[C@H](Cc2c[nH]c3ccccc23)N2C[C@H](CCCN=C(N)N)NC(=O)[C@@H](CSCC2=O)NC(=O)[C@@H](Cc2ccc3ccccc3c2)NC(=O)[C@H](Cc2cnc[nH]2)NC(=O)[C@@H](NC(=O)[C@@H](N)Cc2ccc(O)cc2)CSSC[C@@H](C(=O)N[C@@H](Cc2ccc(O)cc2)C(N)=O)NC(=O)[C@H](Cc2ccccc2)NC1=O | – | 25.1 | – | – | – | – | –
3 | C[C@@H]1NC(=O)[C@H](Cc2cnc[nH]2)NC(=O)[C@@H](NC(=O)[C@@H](N)Cc2ccc(O)cc2)CSSC[C@@H](C(=O)N[C@@H](Cc2ccc(O)cc2)C(N)=O)NC(=O)[C@H](Cc2ccccc2)NC(=O)[C@H](C)NC(=O)[C@H](CC(N)=O)NC(=O)[C@H](Cc2c[nH]c3ccccc23)N2C[C@H](CCCN=C(N)N)NC(=O)[C@@H](CSCC2=O)NC1=O | – | – | 7700 | 20100 | 7720 | 12500 | –
4 | C[C@@H]1NC(=O)[C@H](CC(N)=O)NC(=O)[C@H](Cc2c[nH]c3ccccc23)NC(=O)[C@H](CCCN=C(N)N)NC(=O)[C@@H](Cc2ccccc2)NC(=O)[C@H](Cc2cnc[nH]2)NC(=O)[C@@H](NC(=O)[C@@H](N)Cc2ccc(O)cc2)CSSC[C@@H](C(=O)N[C@@H](Cc2ccc(O)cc2)C(N)=O)NC(=O)[C@H](Cc2ccccc2)NC1=O | – | – | 1.45 | 0.17 | 1.7 | 0.3 | –
5 | C[C@@H]1NC(=O)[C@H](CC(N)=O)NC(=O)[C@H](Cc2c[nH]c3ccccc23)N2C[C@H](CCCNC(=N)N)NC(=O)[C@@H](CSCC2=O)NC(=O)[C@@H](Cc2ccc(-c3ccccc3)cc2)NC(=O)[C@H](Cc2cnc[nH]2)NC(=O)[C@@H](NC(=O)[C@@H](N)Cc2ccc(O)cc2)CSSC[C@@H](C(=O)N[C@@H](Cc2ccc(O)cc2)C(N)=O)NC(=O)[C@H](Cc2ccccc2)NC1=O | 10 | 0.126 | – | – | – | – | 5800

Reference: ChEMBL document CHEMBL2321783, “Structure-activity relationships of peptides incorporating a bioactive reverse-turn heterocycle at the melanocortin receptors: identification of a 5800-fold mouse melanocortin-3 receptor (mMC3R) selective antagonist/partial agonist versus the mouse melanocortin-4 receptor (mMC4R)” (J Med Chem, 2013)
